{"data": "Measurements pooled from the literature", "target": "Tyrosine-protein kinase Fgr (FGR, Homo sapiens, UniProt P09769)"}
{"Compound": "CC(C)(O)[C@H]1CC[C@H](Nc2ccc3ncc(-c4cccc(C(F)(F)F)c4)n3n2)CC1", "assay": "enzyme activity, inhibitor", "setting": "1 µM", "measurement": "remaining activity", "value": "36.8%"}
{"Compound": "O=C(Nc1cnn(-c2csc(C(=O)NC3COC3)c2)c1)Nc1c(F)cccc1Cl", "assay": "enzyme activity, inhibitor", "setting": "5 µM", "measurement": "remaining activity", "value": "95.5%"}
{"Compound": "CNC(=O)c1cc(Oc2ccc(NC(=O)Nc3ccc(Cl)c(C(F)(F)F)c3)cc2)ccn1", "assay": "enzyme activity, inhibitor", "setting": "0.3 µM", "measurement": "inhibition", "value": "10%"}
{"Compound": "COc1cc2ncnc(Nc3ccc(Oc4ccccc4)cc3C)c2cc1OC", "assay": "enzyme activity, inhibitor", "setting": "1 µM", "measurement": "inhibition", "value": "98%"}
{"Compound": "CN(c1ccnc(CNc2nc(Nc3ccc4c(c3)CC(=O)N4)ncc2C(F)(F)F)n1)S(C)(=O)=O", "assay": "cell-free assay, competition with immobilised ligand", "setting": "1 µM", "measurement": "remaining binding", "value": "58%"}
{"Compound": "CCN(CC)CCNC(=O)c1c(C)[nH]c(/C=C2\\C(=O)Nc3ccc(F)cc32)c1C", "assay": "enzyme activity, inhibitor", "setting": "10 µM", "measurement": "inhibition", "value": "97%"}
{"Compound": "CN1CCC2(CC1)NC(=O)c1c(c3ccc(Cl)c(Cl)c3n1C)C2C#N (racemic)", "assay": "thermal stability, DSF", "setting": "10 µM", "measurement": "ΔTm", "value": "0.1 °C"}
{"Compound": "O=C(O)c1cc(-c2ccc(C3CCNCC3)cc2)c2ccc(-c3ccc(C(F)(F)F)cc3)cc2c1", "assay": "cell-free assay, competition with immobilised ligand", "setting": "1 µM", "measurement": "remaining binding", "value": "100%"}
{"Compound": "CC(C)(C)c1nc2c(s1)c1nc(N)ncc1c1ccc(NS(=O)(=O)c3c(F)cccc3F)c(F)c12", "assay": "enzyme activity, inhibitor, radiometric", "setting": "1 µM", "measurement": "remaining activity", "value": "91%"}
{"Compound": "CNC(=O)c1ccc(Nc2ncc(C(F)(F)F)c(NCc3nccnc3N(C)S(C)(=O)=O)n2)cc1", "assay": "cell-free assay, competition with immobilised ligand", "setting": "0.1 µM", "measurement": "remaining binding", "value": "81%"}
{"Compound": "Cc1cnc(NC2CCOCC2)nc1-n1cnc(C(=O)NC(CN)c2cc(F)cc(Cl)c2)c1 (stereo not shown)", "assay": "enzyme activity, inhibitor, radiometric", "setting": "1 µM", "measurement": "remaining activity", "value": "97%"}
{"Compound": "CCC1(CC)NC(=O)c2c(c3ccc(Cl)c(Cl)c3n2C)C1C#N (stereo not shown)", "assay": "thermal stability, DSF", "setting": "10 µM", "measurement": "ΔTm", "value": "0 °C"}
{"Compound": "COc1cc(Cl)c(C(=O)N[C@@H](CN[C@H]2CC[C@@H](N)CC2)Cc2ccc(C#N)cc2)cc1-c1ccc(CN[C@H](C)c2ccc(C)cc2)o1", "assay": "enzyme activity, inhibitor", "setting": "1 µM", "measurement": "remaining activity", "value": "87%"}
{"Compound": "Cn1c2c(c3ccc(Cl)c(Cl)c31)C(C#N)C1(CCCC1)NC2=O (stereo not shown)", "assay": "thermal stability, DSF", "setting": "10 µM", "measurement": "ΔTm", "value": "-0.2 °C"}
{"Compound": "Cc1ccc(C(=O)Nc2ccc(CN3CCN(C)CC3)c(C(F)(F)F)c2)cc1C#Cc1cnc2cccnn12", "assay": "enzyme activity", "setting": "23.5 nM", "measurement": "remaining activity", "value": "10%"}
{"Compound": "O=C(Nc1cccnn1)N1CCC(=Cc2cccc(Oc3ccc(C(F)(F)F)cn3)c2)CC1", "assay": "cell-free assay, competition with immobilised ligand", "setting": "1 µM", "measurement": "remaining binding", "value": "63%"}
{"Compound": "Cc1ccc(NC(=O)c2ccc(CN3CCN(C)CC3)cc2)cc1Nc1nc(-c2cccnc2)cs1", "assay": "cell-free assay", "setting": "0.5 µM", "measurement": "remaining signal", "value": "43.6%"}
{"Compound": "CCN1CCC2(CC1)NC(=O)c1c(c3ccc(Cl)c(Cl)c3n1C)C2C#N (racemic)", "assay": "thermal stability, DSF", "setting": "10 µM", "measurement": "ΔTm", "value": "-0.1 °C"}
{"Compound": "O=C1Nc2ccc(Cl)cc2C1=Cc1cc(Cl)c(O)c(Cl)c1", "assay": "cell-free assay", "setting": "0.5 µM", "measurement": "remaining signal", "value": "84.8%"}
{"Compound": "CCN(CC)c1ccc(C2=NNC(=O)CC2C)cc1[N+](=O)[O-] (stereo not shown)", "assay": "enzyme activity, inhibitor", "setting": "10 µM", "measurement": "remaining activity", "value": "85%"}
{"Compound": "O=C(N1CCS(=O)(=O)CC1)N1C[C@H](c2ccc(OC(F)(F)F)cc2)C[C@H](c2nc(C3CC3)no2)C1", "assay": "cell-free assay, competition with immobilised ligand", "setting": "1 µM", "measurement": "remaining binding", "value": "100%"}
{"Compound": "Cc1cc(NC(=O)c2cccc3cc(-c4cccc5[nH]nc(N)c45)ccc23)ccc1F", "assay": "enzyme activity, inhibitor", "setting": "0.1 µM", "measurement": "activity vs control", "value": "110%"}
{"Compound": "O=C(Nc1cccnn1)N1CC(C/C=C/c2cncc(Oc3ccc(C(F)(F)F)cn3)n2)C1", "assay": "cell-free assay, competition with immobilised ligand", "setting": "1 µM", "measurement": "remaining binding", "value": "100%"}
{"Compound": "Cc1ccc(NC(=O)c2ccc(C)c(C(F)(F)F)c2)cc1C#Cc1nn(C2CCC(O)CC2)c2ncnc(N)c12 (stereo not shown)", "assay": "cell-free assay", "setting": "10 µM", "measurement": "remaining signal", "value": "2%"}
{"Compound": "FC(F)(F)c1ccc2c(c1)nc(-c1cccnc1)n2C1CC1", "assay": "cell-free assay, competition with immobilised ligand", "setting": "1 µM", "measurement": "remaining binding", "value": "100%"}
{"Compound": "Cn1c2c(c3ccc(Cl)c(Cl)c31)C(C#N)C1(CCNCC1)NC2=O (racemic)", "assay": "thermal stability, DSF", "setting": "10 µM", "measurement": "ΔTm", "value": "0.1 °C"}
{"Compound": "O=C1CCc2cc(Nc3cc(OC4CCOCC4)c([N+](=O)[O-])cc3Cl)ccc2N1", "assay": "cell-free assay, competition with immobilised ligand", "setting": "1 µM", "measurement": "remaining binding", "value": "100%"}
{"Compound": "CN(c1nccc(-c2cnn3ncccc23)n1)C1CC1", "assay": "cell-free assay", "setting": "1 µM", "measurement": "remaining signal", "value": "100%"}
